The target of series [1] is T1, Matrilysin (Homo sapiens, UniProt P09237).
T1 sequence (P09237 whole entry): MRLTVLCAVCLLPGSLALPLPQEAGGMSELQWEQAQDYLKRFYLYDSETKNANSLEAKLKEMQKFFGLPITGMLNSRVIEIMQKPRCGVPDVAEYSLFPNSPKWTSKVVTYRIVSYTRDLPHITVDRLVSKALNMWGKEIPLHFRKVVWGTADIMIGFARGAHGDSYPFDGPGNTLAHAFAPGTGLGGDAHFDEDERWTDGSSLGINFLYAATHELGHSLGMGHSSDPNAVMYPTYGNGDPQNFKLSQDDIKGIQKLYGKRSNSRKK
Kind of series: Inhibitory activity against matrix metalloprotease-7. An outline of the steps:
(§1)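 Inhibition of each enzyme (MMP-1 collagenase-1, MMP-2 gelatinase A, MMP-3 stromelysin, MMP-7 matrilysin, MMP-8 collagenase-2, MMP-9 gelatinase B) was measured at pH 7.4 and reported as binding values. Compounds were tested as racemic mixtures. Standard deviations were under 30% of the mean values.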

The target of series [2] is Neutrophil collagenase (Homo sapiens, UniProt P22894). In words: Inhibitory activity against matrix metalloprotease-8.
Neutrophil collagenase, sequence (P22894 whole entry): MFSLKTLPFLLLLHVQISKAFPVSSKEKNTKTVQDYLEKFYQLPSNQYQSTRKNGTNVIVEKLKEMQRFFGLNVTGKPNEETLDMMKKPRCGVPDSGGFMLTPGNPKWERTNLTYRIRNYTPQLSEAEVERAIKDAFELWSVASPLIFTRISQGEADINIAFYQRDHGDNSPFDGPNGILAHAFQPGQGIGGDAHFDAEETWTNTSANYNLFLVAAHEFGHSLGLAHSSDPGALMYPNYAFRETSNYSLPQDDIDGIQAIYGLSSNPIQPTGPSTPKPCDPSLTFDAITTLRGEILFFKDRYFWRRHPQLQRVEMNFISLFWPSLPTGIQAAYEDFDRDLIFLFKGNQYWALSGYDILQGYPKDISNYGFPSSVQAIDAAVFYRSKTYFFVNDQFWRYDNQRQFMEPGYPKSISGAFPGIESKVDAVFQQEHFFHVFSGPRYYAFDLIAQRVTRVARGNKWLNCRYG
Series [3] concerns the target Matrix metalloproteinase-9 (Homo sapiens, UniProt P14780). Kind of series: In vitro inhibition of human matrix metalloprotease-9. An outline of the steps: as §1
The target of series [4] is 72 kDa type IV collagenase (Homo sapiens, UniProt P08253). Kind of series: In vitro inhibitory activity against matrix metalloprotease-2.
72 kDa type IV collagenase, sequence (P08253 whole entry): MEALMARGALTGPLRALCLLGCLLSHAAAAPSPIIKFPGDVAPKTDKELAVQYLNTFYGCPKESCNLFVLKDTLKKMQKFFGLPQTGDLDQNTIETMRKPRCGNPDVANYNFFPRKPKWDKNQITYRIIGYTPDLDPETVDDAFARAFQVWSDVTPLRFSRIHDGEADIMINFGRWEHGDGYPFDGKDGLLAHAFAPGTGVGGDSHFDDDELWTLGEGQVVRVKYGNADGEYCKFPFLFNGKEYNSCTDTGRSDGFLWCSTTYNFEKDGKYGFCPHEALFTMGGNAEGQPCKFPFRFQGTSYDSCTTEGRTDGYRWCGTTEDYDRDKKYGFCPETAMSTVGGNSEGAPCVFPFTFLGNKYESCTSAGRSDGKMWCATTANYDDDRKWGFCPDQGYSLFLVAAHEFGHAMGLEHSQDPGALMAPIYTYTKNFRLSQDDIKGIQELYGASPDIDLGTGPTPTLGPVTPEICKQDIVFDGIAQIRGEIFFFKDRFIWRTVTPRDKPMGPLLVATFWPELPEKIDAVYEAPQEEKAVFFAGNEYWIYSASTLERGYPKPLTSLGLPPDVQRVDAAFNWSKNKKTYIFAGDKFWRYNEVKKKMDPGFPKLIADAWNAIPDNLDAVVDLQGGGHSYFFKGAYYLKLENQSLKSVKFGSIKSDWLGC
Series [5] concerns the target T2, Stromelysin-1 (Homo sapiens, UniProt P08254). Kind of series: (§2) In vitro inhibitory activity against matrix metalloprotease-3.
Series [6] has as its target T3, Interstitial collagenase (Homo sapiens, UniProt P03956).
T3 sequence (P03956 whole entry): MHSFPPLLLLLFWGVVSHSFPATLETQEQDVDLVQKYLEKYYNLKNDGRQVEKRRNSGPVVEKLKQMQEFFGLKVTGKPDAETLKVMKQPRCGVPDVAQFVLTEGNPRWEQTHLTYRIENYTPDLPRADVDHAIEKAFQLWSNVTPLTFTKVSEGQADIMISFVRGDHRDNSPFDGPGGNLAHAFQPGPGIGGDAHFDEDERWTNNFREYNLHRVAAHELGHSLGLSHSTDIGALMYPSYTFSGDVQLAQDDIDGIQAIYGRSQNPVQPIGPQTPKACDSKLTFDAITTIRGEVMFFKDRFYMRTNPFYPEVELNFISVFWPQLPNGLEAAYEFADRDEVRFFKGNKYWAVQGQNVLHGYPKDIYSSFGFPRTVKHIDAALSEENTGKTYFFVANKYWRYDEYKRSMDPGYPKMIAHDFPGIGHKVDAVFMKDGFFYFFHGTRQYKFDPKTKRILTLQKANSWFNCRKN
Kind of series: (§3) In vitro inhibitory activity against matrix metalloprotease-1.

The nature of series [7]: physchem.
In series [8] the target is Collagenase 3 (Homo sapiens, UniProt P45452). In words: In vitro inhibitory activity against matrix metalloprotease-13.
Series [9] has as its target T3, Interstitial collagenase. The description is as §3. Summed up: as §1
This is another data set of the same source.

Series [10] concerns the target T2, Stromelysin-1. The series is described as §2. An outline of the steps: as §1
This is another data set of the same source.

The record followed here is ChEMBL document CHEMBL1134541, “Potent and selective carboxylic acid-based inhibitors of matrix metalloproteinases” (J Med Chem, 2001).

≈ marks a conversion by molar mass, not a printed value. Bounds are passed on as bounds.

Matrix metalloproteinase-9, sequence (P14780 whole entry): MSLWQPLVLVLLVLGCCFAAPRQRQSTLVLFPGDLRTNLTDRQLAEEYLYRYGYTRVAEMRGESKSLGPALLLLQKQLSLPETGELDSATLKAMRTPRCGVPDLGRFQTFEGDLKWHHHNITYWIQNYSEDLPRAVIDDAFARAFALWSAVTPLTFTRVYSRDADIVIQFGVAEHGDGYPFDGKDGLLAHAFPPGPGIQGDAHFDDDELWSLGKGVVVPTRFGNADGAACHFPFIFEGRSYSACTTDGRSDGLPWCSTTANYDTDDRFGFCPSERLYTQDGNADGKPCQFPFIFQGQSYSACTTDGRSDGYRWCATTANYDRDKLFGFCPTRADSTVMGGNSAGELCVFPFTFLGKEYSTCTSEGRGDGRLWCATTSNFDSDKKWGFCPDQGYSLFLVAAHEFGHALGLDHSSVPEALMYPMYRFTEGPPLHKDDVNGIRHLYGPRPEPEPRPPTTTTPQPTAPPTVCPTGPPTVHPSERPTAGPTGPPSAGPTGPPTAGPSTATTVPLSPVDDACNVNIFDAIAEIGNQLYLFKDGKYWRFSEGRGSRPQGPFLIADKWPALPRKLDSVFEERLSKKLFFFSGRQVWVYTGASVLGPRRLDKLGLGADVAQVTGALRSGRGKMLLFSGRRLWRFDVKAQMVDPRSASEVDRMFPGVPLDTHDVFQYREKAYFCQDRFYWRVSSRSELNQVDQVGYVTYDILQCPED
T2 sequence (P08254 whole entry): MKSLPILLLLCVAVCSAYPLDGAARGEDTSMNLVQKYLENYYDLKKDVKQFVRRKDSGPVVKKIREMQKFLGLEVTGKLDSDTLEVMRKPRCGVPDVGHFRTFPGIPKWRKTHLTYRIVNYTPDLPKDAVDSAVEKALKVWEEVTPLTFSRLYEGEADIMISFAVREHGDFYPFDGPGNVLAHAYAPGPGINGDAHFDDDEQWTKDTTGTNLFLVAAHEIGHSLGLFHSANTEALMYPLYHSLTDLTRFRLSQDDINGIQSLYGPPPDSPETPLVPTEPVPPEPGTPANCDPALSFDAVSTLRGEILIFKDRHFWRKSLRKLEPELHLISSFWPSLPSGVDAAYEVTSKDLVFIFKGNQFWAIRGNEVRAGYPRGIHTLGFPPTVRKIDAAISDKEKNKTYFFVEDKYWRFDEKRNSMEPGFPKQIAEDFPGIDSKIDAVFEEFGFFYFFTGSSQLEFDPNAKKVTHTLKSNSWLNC

For `COc1ccc(-c2ccc(S(=O)(=O)NC(CC#Cc3ccccc3)C(=O)O)cc2)cc1` (centres undefined), the IC50 in series [1] is over 10000 nM; in [2] it was 9.4 nM; in series [3] it was 553 nM; in series [4] it was 12.5 nM.
Turning to `COc1ccc(-c2ccc(S(=O)(=O)N[C@@H](C(=O)O)C3CCN(C(=O)OC(C)(C)C)CC3)cc2)cc1`, the IC50 in [1] is 3660 nM; in series [5], 33.7 nM; in series [3] it was 6.6 nM; in series [6] it was 1370 nM.
Turning to `COCCOC(=O)N1CCC(C(NS(=O)(=O)c2ccc(-c3ccc(SC)cc3)cc2)C(=O)O)CC1` (centres undefined), the IC50 in series [1] was found to be 1020 nM; in [2], 1.8 nM; in series [5] it was 40.6 nM; in [3], 7.3 nM; in [6], 1080 nM; in series [4], 0.4 nM. The compound also registered an IC50 in [8] of 1 nM. This compound had a solubility in series [7] of 3500 µg/mL (≈ 6.7 mM).
As to `COC(=O)N1CCC(C(NS(=O)(=O)c2ccc(-c3ccc(OC)cc3)cc2)C(=O)O)CC1` (centres undefined), the IC50 came out at 5650 nM in series [1]; 657 nM in series [5]; 177 nM in [3]; 5210 nM in series [6]; 2.8 nM in series [4].
Taken in the same sequence, the figures for `COCCOC(=O)N1CCC(C(C(=O)O)N(C)S(=O)(=O)c2ccc(-c3ccc(OC)cc3)cc2)CC1` (centres undefined) were 3950 nM, 69.6 nM, 13.9 nM, 1850 nM and 0.9 nM.
Consider `COCCOC(=O)N1CCC(C(NS(=O)(=O)c2ccc(-c3ccccc3)cc2)C(=O)O)CC1` (centres undefined), for which the IC50 was over 10000 nM in [1]; 44.8 nM in series [2]; 418 nM in series [5]; 415 nM in [3]; 6050 nM in series [6]; 24.2 nM in series [4]. In series [8], this compound had an IC50 of 55.3 nM.
Consider `COCCOC(=O)N1CCC(C(C(=O)O)N(CCOC)S(=O)(=O)c2ccc(-c3ccc(OC)cc3)cc2)CC1` (centres undefined), for which the IC50 came to 2650 nM in [1]; 2.4 nM in [2]; 45.5 nM in series [5]; 9.1 nM in [3]; 1220 nM in series [6]; 0.6 nM in series [4]. The compound further yielded an IC50 in [8] of 1 nM. This compound also showed a solubility in series [7] of 11100 µg/mL (≈ 19.6 mM).
Turning to `COc1ccc(-c2ccc(S(=O)(=O)N[C@H](C(=O)O)C3CCN(C(=O)OC(C)(C)C)CC3)cc2)cc1`, the IC50 came out at 8510 nM in series [1], 345 nM in series [5], 71.5 nM in series [3] and 3490 nM in series [6].
Regarding `COc1ccc(-c2ccc(S(=O)(=O)N[C@H](C(=O)O)C(C)C)cc2)cc1`, the IC50 was over 10000 nM in series [1]; 10.6 nM in [2]; 1890 nM in [5]; 747 nM in series [3]; 6.6 nM in series [4]; 24.2 nM in [8]. The IC50 in series [9] was 8710 nM.
As to `COc1ccc(-c2ccc(S(=O)(=O)NC(C(=O)O)C3CCN(C(=O)CC(C)C)CC3)cc2)cc1` (centres undefined), the IC50 in series [1] came out at 4370 nM; in series [5], 739 nM; in series [3] it was 137 nM; in series [6], 4900 nM; in [4], 3.2 nM.
As to `COc1ccc(-c2ccc(S(=O)(=O)NC(C(=O)O)C3CCNCC3)cc2)cc1` (centres undefined), the IC50 in series [1] stood at 4240 nM; in series [2], 30.2 nM; in series [3], 1760 nM; in series [6] it was 3890 nM; in series [4], 53 nM; in series [8], 264 nM. Half-maximal inhibition in series [10] (IC50) was put at 4840 nM.
Regarding `COCCOC(=O)N1CCC(C(NS(=O)(=O)c2ccc(Oc3ccccc3)cc2)C(=O)O)CC1` (centres undefined), the IC50 in series [1] is over 10000 nM; in [2], 25.8 nM; in series [5] it was 399 nM; in series [3], 597 nM; in [6] it was over 10000 nM; in series [4] it was 58.1 nM. For the same compound, the IC50 in [8] is 140 nM.
On to `COc1ccc(-c2ccc(S(=O)(=O)NC(C(=O)O)C3CCN(C(=O)OC(C)(C)C)CC3)cc2)cc1` (centres undefined), for which the IC50 is 2590 nM in [1], 56.4 nM in series [5], 5.4 nM in series [3] and 1420 nM in series [6].
In the case of `COc1ccc(-c2ccc(S(=O)(=O)NC(C(=O)O)C3CCN(C(=O)N4CCOCC4)CC3)cc2)cc1` (centres undefined), the IC50 in series [1] was 8570 nM; in series [5], 221 nM; in [3] it was 50.8 nM; in series [6], 1760 nM; in series [4] it was 1.1 nM.
On to `COc1ccc(-c2ccc(S(=O)(=O)NC(C(=O)O)C3CCN(C(=O)OC(C)C)CC3)cc2)cc1` (centres undefined), for which the IC50 in series [1] was 1740 nM; in [2], 1.5 nM; in [5] it was 41.8 nM; in [3], 11.7 nM; in series [6], 1400 nM; in series [4], under 0.4 nM. Besides, the IC50 in [8] was 1 nM. Besides, the solubility in series [7] was 130 µg/mL (≈ 0.265 mM).
As for `O=C(CC(CSc1ccccc1)C(=O)O)c1ccc(-c2ccc(Cl)cc2)cc1` (centres undefined), the IC50 was over 10000 nM in [1]; 303 nM in series [2]; 3110 nM in series [3]; over 10000 nM in series [6]; 91.3 nM in [4]; 1570 nM in series [8].
In the case of `CCOC(=O)N1CCC(C(NS(=O)(=O)c2ccc(-c3ccc(OC)cc3)cc2)C(=O)O)CC1` (centres undefined), the IC50 in series [1] was 9870 nM; in series [5], 162 nM; in [3], 94.9 nM; in [6] it was 2760 nM; in [4], 1 nM.
On to `CCCCOc1ccc(S(=O)(=O)NC(C(=O)O)C2CCN(C(=O)OCCOC)CC2)cc1` (centres undefined), for which the IC50 in series [1] is over 10000 nM; in [2], 294 nM; in [5] it was 678 nM; in [3], 2990 nM; in [6] it was over 10000 nM; in series [4] it was 549 nM. In series [8], this compound returned an IC50 of 791 nM.
For the compound `COCCOC(=O)N1CCC(C(C(=O)O)N(Cc2ccccn2)S(=O)(=O)c2ccc(-c3ccc(OC)cc3)cc2)CC1` (centres undefined), the IC50 was determined as 3640 nM in series [1]; 3.2 nM in [2]; 86.1 nM in [5]; 18.7 nM in series [3]; 3310 nM in series [6]; 1 nM in series [4]. In series [8], this compound returned an IC50 of 3 nM.
Take `COCCOC(=O)N1CCC(C(NS(=O)(=O)c2ccc(-c3ccc(OC)cc3)cc2)C(=O)O)CC1` (stereo in doubt; 13g): the IC50 in series [1] was found to be 4110 nM; in [2], 3.4 nM; in [5] it was 133 nM; in series [3], 55 nM; in series [4], 0.8 nM; in series [8], 3.5 nM. The solubility in series [7] is 8070 µg/mL (≈ 15.9 mM).
Take `COCCOC(=O)N1CCC(C(NS(=O)(=O)c2ccc(-c3ccc(OC)cc3)cc2)C(=O)O)CC1` (stereo in doubt; 14i): the IC50 in series [2] is 0.5 nM; in series [5], 13.8 nM; in series [3], under 0.4 nM; in series [8], 0.4 nM.
